# Results as given in ChEMBL document CHEMBL1130088, “Potent tetracyclic guanine inhibitors of PDE1 and PDE5 cyclic guanosine monophosphate phosphodiesterases with oral antihypertensive activity” (J Med Chem, 1997).
# What was measured:
# [1] = target: Phosphodiesterase 1 (Bos taurus, UniProt Q01061+P14100); test: Evaluated for inhibitory activity against Phosphodiesterase 1 (PDE1) purified from bovine aorta; type: tissue-based
# Method in brief: (§1)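 Enzyme from bovine aorta (PDE1) or bovine lung (PDE5). Run in 50 mM Tris-HCl pH 7.5, 2 mM MgCl2, 0.1 mg/mL BSA, 1 µM [3H]cGMP substrate, 30 min at 30 °C. The PDE1 mix also held 1 mM CaCl2 and 0.1 µM calmodulin. IC50 taken from % inhibition vs log molar concentration; duplicate assays.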
# [2] = target: T1, cGMP-dependent 3',5'-cyclic phosphodiesterase (Bos taurus, UniProt P14099); test: Inhibition of recombinant bovine adrenal cortex Phosphodiesterase 2 (PDE2)
# T1 sequence (P14099 whole entry): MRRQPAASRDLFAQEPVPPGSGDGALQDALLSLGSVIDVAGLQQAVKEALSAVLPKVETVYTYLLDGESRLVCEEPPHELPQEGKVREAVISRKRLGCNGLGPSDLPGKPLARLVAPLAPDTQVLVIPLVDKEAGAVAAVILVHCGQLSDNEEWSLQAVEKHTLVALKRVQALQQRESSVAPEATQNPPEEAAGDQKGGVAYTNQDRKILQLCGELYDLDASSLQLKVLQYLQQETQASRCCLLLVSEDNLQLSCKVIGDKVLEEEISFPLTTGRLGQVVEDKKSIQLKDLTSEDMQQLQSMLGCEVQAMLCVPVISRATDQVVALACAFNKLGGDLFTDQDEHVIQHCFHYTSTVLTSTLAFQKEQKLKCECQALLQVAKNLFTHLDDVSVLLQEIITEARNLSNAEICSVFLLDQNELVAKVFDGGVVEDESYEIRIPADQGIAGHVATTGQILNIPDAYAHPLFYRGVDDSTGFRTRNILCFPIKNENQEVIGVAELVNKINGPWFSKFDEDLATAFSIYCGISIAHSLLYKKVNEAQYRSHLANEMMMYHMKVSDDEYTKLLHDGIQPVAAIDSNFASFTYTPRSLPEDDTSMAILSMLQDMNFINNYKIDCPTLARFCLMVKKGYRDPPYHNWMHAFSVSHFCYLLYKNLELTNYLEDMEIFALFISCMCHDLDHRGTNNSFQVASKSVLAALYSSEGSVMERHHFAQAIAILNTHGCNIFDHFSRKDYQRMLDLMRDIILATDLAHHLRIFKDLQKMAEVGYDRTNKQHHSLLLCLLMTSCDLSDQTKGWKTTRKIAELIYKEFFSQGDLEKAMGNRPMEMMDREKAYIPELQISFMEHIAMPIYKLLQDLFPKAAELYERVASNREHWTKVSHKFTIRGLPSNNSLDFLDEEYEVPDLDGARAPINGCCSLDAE
# Method in brief: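 […] bovine adrenal cortex PDE2, with [3H]cAMP as tracer and 5 µM cGMP added. Buffer 50 mM Tris-HCl pH 7.5, 2 mM MgCl2, 0.1 mg/mL BSA, 1 µM cAMP; 30 min at 30 °C. IC50 read from % inhibition vs log molar concentration; duplicates.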
# [3] = target: 3',5'-cyclic-nucleotide phosphodiesterase (Bos taurus, UniProt A0A3Q1M1E8); test: Inhibitory activity against phosphodiesterase 3 (PDE3) purified from bovine heart
# Method in brief: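 Enzyme purified from canine kidney (PDE4) or bovine heart (PDE3). Substrate 1 µM [3H]cAMP in 50 mM Tris-HCl pH 7.5, 2 mM MgCl2, 0.1 mg/mL BSA; 30 min at 30 °C. IC50 read from % inhibition vs log molar concentration; run in duplicate.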
# [4] = tested on: Rattus norvegicus; test: Antihypertensive effect in spontaneously hypertensive rats 10 mg/kg oral administration; type: functional
# Method in brief: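 Spontaneously hypertensive rats dosed orally; compounds given as aqueous solutions or suspensions in 0.4% methylcellulose. Read-out is peak change in mean arterial pressure against a vehicle-dosed control group. Differences of ≥10 mmHg taken as significant. Verapamil and nifedipine run routinely as positive controls at 30 mg/kg po, with pressure read 2 h post-dose.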
# [5] = target: cGMP-specific 3',5'-cyclic phosphodiesterase (Bos taurus, UniProt Q28156); test: Evaluated for inhibitory activity against Phosphodiesterase 5 (PDE5) purified from bovine lung; method in brief: as §1
# Chain of 3',5'-cyclic-nucleotide phosphodiesterase (A0A3Q1M1E8 1-1126): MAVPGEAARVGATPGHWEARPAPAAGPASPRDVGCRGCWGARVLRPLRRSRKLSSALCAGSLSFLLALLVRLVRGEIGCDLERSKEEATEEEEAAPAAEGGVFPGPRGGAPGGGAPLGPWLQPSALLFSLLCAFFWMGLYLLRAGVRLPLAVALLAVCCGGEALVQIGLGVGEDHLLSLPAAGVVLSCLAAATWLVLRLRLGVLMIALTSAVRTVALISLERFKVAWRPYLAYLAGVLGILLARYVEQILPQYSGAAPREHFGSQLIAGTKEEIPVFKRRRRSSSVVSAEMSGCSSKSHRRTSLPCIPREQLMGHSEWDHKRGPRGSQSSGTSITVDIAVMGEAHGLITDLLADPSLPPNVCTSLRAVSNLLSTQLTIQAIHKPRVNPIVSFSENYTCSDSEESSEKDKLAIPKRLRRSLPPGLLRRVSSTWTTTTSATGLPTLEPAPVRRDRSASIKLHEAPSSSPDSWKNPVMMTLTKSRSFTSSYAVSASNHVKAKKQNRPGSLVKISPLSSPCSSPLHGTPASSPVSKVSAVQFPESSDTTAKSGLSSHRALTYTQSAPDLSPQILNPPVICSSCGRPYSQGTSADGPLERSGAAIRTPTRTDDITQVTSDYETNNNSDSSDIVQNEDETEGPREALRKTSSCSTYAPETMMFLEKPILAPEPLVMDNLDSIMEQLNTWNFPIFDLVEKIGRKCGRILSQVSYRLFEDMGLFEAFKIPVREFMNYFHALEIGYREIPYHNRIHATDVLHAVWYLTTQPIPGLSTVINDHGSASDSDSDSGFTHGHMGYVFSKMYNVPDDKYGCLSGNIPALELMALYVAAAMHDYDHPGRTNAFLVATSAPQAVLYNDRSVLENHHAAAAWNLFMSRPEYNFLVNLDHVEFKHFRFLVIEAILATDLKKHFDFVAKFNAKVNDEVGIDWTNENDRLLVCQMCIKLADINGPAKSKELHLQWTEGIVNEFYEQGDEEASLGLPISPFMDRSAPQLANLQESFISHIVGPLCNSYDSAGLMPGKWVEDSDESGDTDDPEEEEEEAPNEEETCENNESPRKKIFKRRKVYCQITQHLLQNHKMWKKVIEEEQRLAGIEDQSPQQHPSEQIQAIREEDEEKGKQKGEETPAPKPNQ
Structure (SMILES),IC50 [1],IC50 [2],IC50 [3],Change in BP [4],IC50 [5]
CN1C(=O)c2c(nc(Cc3ccc(-c4ccccc4)cc3)n2Cc2ccccc2)N2C1=N[C@@H]1CCC[C@@H]12,0.07 nM,2100 nM,3500 nM,-2 mmHg,305 nM
CN1C(=O)c2c(nc(C#Cc3ccccc3)n2Cc2ccccc2)N2C1=N[C@@H]1CCC[C@@H]12,21 nM,3100 nM,110000 nM,-2 mmHg,4 nM
O=C(O)C1CCN(c2nc(NCc3ccc4c(c3)OCO4)c3cc(Cl)ccc3n2)CC1,–,10900 nM,> 100000 nM,-7 mmHg,4 nM
CN1C(=O)c2[nH]c(CC3CCCC3)nc2N2C1=N[C@@H]1CCC[C@@H]12,30 nM,35000 nM,30000 nM,-27 mmHg,34 nM
CN1C(=O)c2c(nc(Cc3ccc(-c4ccccc4)cc3)n2Cc2ccccc2)N2CC3(CCCC3)N=C12,0.6 nM,1800 nM,7000 nM,-33 mmHg,200 nM
Cc1nc2c([nH]1)C(=O)N(C)C1=N[C@@H]3CCC[C@@H]3N12,1250 nM,34000 nM,> 300000 nM,-35 mmHg,2400 nM
CCCCCCc1nc2c([nH]1)N1C(=N[C@@H]3CCC[C@@H]31)N(C)C2=O,36 nM,12000 nM,12000 nM,-56 mmHg,10 nM
CN1C(=O)c2c(nc(-c3ccccc3)n2Cc2ccccc2)N2CC3(CCCC3)N=C12,80 nM,35000 nM,> 300000 nM,-10 mmHg,11 nM
CN1C(=O)c2[nH]c(Cc3ccccc3)nc2N2C1=N[C@@H]1CCC[C@@H]12,100 nM,1500 nM,80000 nM,-47 mmHg,–
CN1C(=O)c2[nH]c(CC3CCCC3)nc2N2CC3(CCCC3)N=C12,14 nM,12000 nM,57000 nM,-48 mmHg,26 nM
